Activity calls are given as the source filed them.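 Rule for the calls, unless noted: active = fluorescence slope after compound addition differing from the mean of all screened samples at 99.7% confidence, in either direction; inactive = the rest.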
Key:
[1] = inhibitors of TNFa-induced NFkB p65 translocation, primary screen, imaging, HUVEC, MLSMR starter and 10KST1 sets (AID 438;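 active = inhibition above 20% together with a positive visual image hit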;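 note: compound added about 3h40 before a 20 min TNFalpha stimulation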;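 for inhibition: signal is the nuclear over cytoplasmic p65 intensity ratio per well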); details: HUVEC TNFa-induced p65 nuclear translocation; cell count: measured here: nuclei count (cytotoxicity indicator), at 2.08 µM; inhibition: at 2 µM, stronger effect = higher value, 0% TNFa-plus-vehicle, 100% no-TNFa wells
[2] = inhibitors of E-selectin induction by TNFa, primary screen, imaging, HUVEC, immunofluorescence, MLSMR starter and 10KST1 sets (AID 487;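 active = visually confirmed hit in the image check and inhibition above 20%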;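 for inhibition: signal is fraction of cell area covered by stained E-selectin grains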;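 for nuclei count: 100% = median nuclei count of all wells on the same plate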); details: HUVEC TNFalpha-induced E-selectin immunofluorescence imaging, at 2 µM; inhibition: stronger effect = higher value; nuclei count: measured here: cell number, toxicity
[3] = DUSP6 inhibitors restoring Erk phosphorylation by chemical complementation, primary imaging in DUSP6-transfected HeLa (AID 609;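 active = compounds giving at least 50% inhibition in the cell-based MKP-3 phosphatase rescue imaging test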;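 for inhibition: phospho-Erk level distribution per well compared with pooled transfected vehicle control wells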); details: HeLa MKP-3 transfected, phospho-Erk imaging KS statistic, at 10 µM, cells stimulated with TPA for 15 min
[4] = biological target: Dual specificity protein phosphatase 6 (Homo sapiens) (UniProt Q16828); assay: as above; details: HeLa MKP-3 transfected, phospho-Erk imaging KS statistic; at 10 µM; stronger effect = higher value; cells stimulated with TPA for 15 min
[5] = biological target: Voltage-gated potassium channel subunit beta-2 (Rattus norvegicus) (UniProt P62483); assay: KvBeta enzyme negative modulators, primary screen, biochemical, NADPH fluorescence (AID 622;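 active = fluorescence slope higher than the sample average by over 3 SD, cut at about -0.22 in these data, passing the limit was not always enough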;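 note: slope of raw intensity against log time taken from 70 to 1610 s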); details: recombinant KvBeta, 4-cyanobenzaldehyde reduction, at 10 µM, stronger effect = higher value
[6] = biological target: Voltage-gated potassium channel subunit beta-2 (Rattus norvegicus) (UniProt P62483); assay: KvBeta positive modulators, primary screen, biochemical, NADPH fluorescence (AID 623;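 active = NADPH fluorescence slope more negative than the mean of all samples by about 3 SD, 99.7% confidence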;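 note: fluorescence intensity change per second fitted from 20 to 320 s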); details: Recombinant KvBeta, NADPH fluorescence decrease slope, 10 min; at 10 µM; stronger effect = lower value
[7] = biological target: Alpha-2C adrenergic receptor (Homo sapiens) (UniProt P18825); assay: modulators of alpha2C/GIRK thallium flux, primary screen, cell-based, HEK293 alpha2C/GIRK1/2 (AID 624); details: thallium flux BTC fluorescence, at 10 µM, actives lie on both sides;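 note: slope of fluorescence ratio to pre-addition baseline per second over 15 to 24 s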
[8] = inhibitors of larval lipid processing in zebrafish, primary screen, whole organism, PED6 fluorescence, gall bladder and intestine (AID 686;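 active = a full or partial loss of lipid-probe fluorescence in the fish gall bladder, intestine or both, judged by eye; inactive = no fluorescence loss, or compound toxic to the fish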;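 note: larvae 5 to 7 days old with five fish per well; signal comes from phospholipase A2 cleavage of quenched PED6 carried via bile; overnight exposure to compound and PED6 before scoring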); details: Zebrafish larvae PED6 lipid processing, fluorescence scoring; screened at 20 µM (by protocol)
Method in brief: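 Test system – live zebrafish larvae aged 5-7 days, whole organism · Buffer or medium – E3 fish medium · Reagent – quenched phospholipase substrate PED6, 100 nM final, ingested by larvae · Doses – 20 µM single dose · Incubation – overnight compound and PED6 incubation · Technique – visual fluorescence microscopy scoring of gall bladder, gut · Read-out basis – visual per-well fluorescence inhibition score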

[9] = inhibitors of Chlamydomonas gravitaxis, primary screen, whole organism, Chlamydomonas reinhardtii, WT vs cilia-less mutant, absorbance, 96-well (AID 463189;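 active = inhibition at or above 50% relative to wild type and mutant plate controls; inactive = inhibition below 50%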;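 note: 0% = wild type cc124 cells in DMSO and 100% = ciliumless bld1 mutant cells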); details: OD600 absorbance, 2 days, at 10 µM, stronger effect = higher value
[10] = measured here: cell density z-score
[11] = measured here: nuclear c-Myc green intensity z-score
[12] = measured here: nuclear pErk red intensity z-score, stronger effect = higher value

Sequence of Alpha-2C adrenergic receptor (Homo sapiens) (P18825 whole entry, looked up): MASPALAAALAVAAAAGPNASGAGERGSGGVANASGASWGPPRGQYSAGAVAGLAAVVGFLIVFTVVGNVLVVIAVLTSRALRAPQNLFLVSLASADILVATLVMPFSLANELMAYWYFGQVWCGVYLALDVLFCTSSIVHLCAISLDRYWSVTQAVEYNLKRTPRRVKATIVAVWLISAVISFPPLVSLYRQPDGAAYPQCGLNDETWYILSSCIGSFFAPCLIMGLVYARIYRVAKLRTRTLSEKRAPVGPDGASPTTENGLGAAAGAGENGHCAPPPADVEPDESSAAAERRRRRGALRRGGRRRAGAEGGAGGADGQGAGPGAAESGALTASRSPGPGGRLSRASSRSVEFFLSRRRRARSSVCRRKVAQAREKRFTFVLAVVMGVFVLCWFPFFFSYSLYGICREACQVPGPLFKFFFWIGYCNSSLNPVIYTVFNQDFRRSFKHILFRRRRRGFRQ
Sequence of Dual specificity protein phosphatase 6 (Homo sapiens) (Q16828 whole entry, looked up): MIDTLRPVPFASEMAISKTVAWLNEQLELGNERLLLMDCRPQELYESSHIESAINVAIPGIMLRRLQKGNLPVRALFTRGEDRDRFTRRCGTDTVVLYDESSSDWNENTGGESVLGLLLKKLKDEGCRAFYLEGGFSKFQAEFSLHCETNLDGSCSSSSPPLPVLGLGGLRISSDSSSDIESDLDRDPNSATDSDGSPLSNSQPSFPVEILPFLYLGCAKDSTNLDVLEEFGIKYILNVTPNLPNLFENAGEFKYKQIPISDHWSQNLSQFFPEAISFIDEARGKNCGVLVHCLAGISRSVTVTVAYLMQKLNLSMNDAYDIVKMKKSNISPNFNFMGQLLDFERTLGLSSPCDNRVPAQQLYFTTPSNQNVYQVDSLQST
Sequence of Voltage-gated potassium channel subunit beta-2 (Rattus norvegicus) (P62483 whole entry, looked up): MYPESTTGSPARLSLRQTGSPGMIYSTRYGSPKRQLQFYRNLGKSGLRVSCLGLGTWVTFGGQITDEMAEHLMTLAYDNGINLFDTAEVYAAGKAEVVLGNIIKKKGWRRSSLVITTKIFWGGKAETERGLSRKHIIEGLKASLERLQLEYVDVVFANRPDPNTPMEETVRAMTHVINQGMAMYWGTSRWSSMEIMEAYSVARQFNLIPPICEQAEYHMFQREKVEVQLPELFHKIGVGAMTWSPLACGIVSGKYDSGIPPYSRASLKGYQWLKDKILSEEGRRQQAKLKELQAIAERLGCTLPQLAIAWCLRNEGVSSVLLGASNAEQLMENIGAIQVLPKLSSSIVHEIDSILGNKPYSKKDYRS

SMILES: CN1C2C=C3C(C#N)=C(N)C(C#N)(C#N)[C@@H](c4cccs4)C3C1CC2 (some centres not stated)
- cell count [1]: 494
- inhibition [1]: -6.5% (inactive)
- inhibition [2]: -7.4% (inactive)
- nuclei count [2]: 116%
- z-score [3, 10]: 0.352
- z-score [3, 11]: -1.56
- z-score [3, 12]: 0.939
- inhibition [4]: 22.7% (inactive)
- fluorescence slope [5]: -0.419 (inactive)
- NADPH fluorescence slope [6]: 2.6e-06 (inactive)
- slope [7]: 0.00481 (inactive)
- outcome [8]: inactive
- inhibition [9]: -3.84% (inactive)

SMILES: c1ccc(N2CCN(c3nc(NCc4ccco4)c4ccccc4n3)CC2)cc1
- cell count [1]: 579
- inhibition [1]: 0.1% (inactive)
- inhibition [2]: -25.4% (inactive)
- nuclei count [2]: 219%
- z-score [3, 10]: 0.527
- z-score [3, 11]: -0.848
- z-score [3, 12]: 2.43
- inhibition [4]: -4.7% (inactive)
- fluorescence slope [5]: -0.35 (inactive)
- NADPH fluorescence slope [6]: -2.5e-05 (inactive)
- slope [7]: 0.00337 (inactive)
- outcome [8]: inactive
- inhibition [9]: 35.9% (inactive)

SMILES: Cc1cccc(C)c1OCC(O)CNS(=O)(=O)c1ccccc1C(=O)N1CCCCC1 (configuration not stated)
- cell count [1]: 512
- inhibition [1]: 5.4% (inactive)
- inhibition [2]: -148% (inactive)
- nuclei count [2]: 171%
- z-score [3, 10]: -0.797
- z-score [3, 11]: 2.33
- z-score [3, 12]: 0.877
- inhibition [4]: -3.95% (inactive)
- fluorescence slope [5]: -0.36 (inactive)
- NADPH fluorescence slope [6]: -7e-05 (inactive)
- slope [7]: 0.00455 (inactive)
- outcome [8]: inactive
- inhibition [9]: -6.87% (inactive)

SMILES: COC(=O)c1ccccc1N1C(=O)[C@@H]2C(c3ccc(Br)cc3)=NO[C@@H]2C1=O
- cell count [1]: 269
- inhibition [1]: -12.6% (inactive)
- inhibition [2]: 0.3% (inactive)
- nuclei count [2]: 89.9%
- z-score [3, 10]: -0.914
- z-score [3, 11]: 2.06
- z-score [3, 12]: -1.22
- inhibition [4]: 1.75% (inactive)
- fluorescence slope [5]: -0.458 (inactive)
- NADPH fluorescence slope [6]: -7.9e-05 (inactive)
- slope [7]: 0.00516 (inactive)
- outcome [8]: inactive
- inhibition [9]: -19.6% (inactive)

SMILES: CC1CN(C2CCN(S(=O)(=O)c3ccccc3)CC2)CC(C)O1 (configuration not stated)
- cell count [1]: 451
- inhibition [1]: -10.8% (inactive)
- inhibition [2]: -248% (inactive)
- nuclei count [2]: 159%
- z-score [3, 10]: 1.27
- z-score [3, 11]: -1.71
- z-score [3, 12]: -0.713
- inhibition [4]: 4.37% (inactive)
- fluorescence slope [5]: -0.322 (inactive)
- NADPH fluorescence slope [6]: -2.3e-05 (inactive)
- slope [7]: 0.00481 (inactive)
- outcome [8]: inactive
- inhibition [9]: 6.96% (inactive)

SMILES: S=c1[nH]nc(-c2ccco2)n1Cc1ccccc1
- cell count [1]: 367
- inhibition [1]: -8.2% (inactive)
- inhibition [2]: -105% (inactive)
- nuclei count [2]: 110%
- z-score [3, 10]: -1.5
- z-score [3, 11]: 1.31
- z-score [3, 12]: -1.88
- inhibition [4]: 11.9% (inactive)
- fluorescence slope [5]: -0.477 (inactive)
- NADPH fluorescence slope [6]: -0.000234 (inactive)
- slope [7]: 0.00534 (inactive)
- outcome [8]: inactive
- inhibition [9]: -18.5% (inactive)

SMILES: Nc1ccc2ncccc2c1N
- cell count [1]: 537
- inhibition [1]: -10% (inactive)
- inhibition [2]: -47.1% (inactive)
- nuclei count [2]: 103%
- z-score [3, 10]: 0.673
- z-score [3, 11]: 1.61
- z-score [3, 12]: 0.017
- inhibition [4]: -9.66% (inactive)
- fluorescence slope [5]: -0.517 (inactive)
- NADPH fluorescence slope [6]: -2.1e-05 (inactive)
- slope [7]: 0.0034 (inactive)
- outcome [8]: inactive
- inhibition [9]: -1.57% (inactive)

SMILES: c1ccc(Cc2nn[nH]n2)cc1
- cell count [1]: 659
- inhibition [1]: -11% (inactive)
- inhibition [2]: 49.2% (inactive)
- nuclei count [2]: 144%
- z-score [3, 10]: -1.16
- z-score [3, 11]: 0.713
- z-score [3, 12]: 1.02
- inhibition [4]: -3.95% (inactive)
- fluorescence slope [5]: -0.426 (inactive)
- NADPH fluorescence slope [6]: -5.4e-05 (inactive)
- slope [7]: 0.00705 (inactive)
- outcome [8]: inactive
- inhibition [9]: -10.1% (inactive)

SMILES: O=c1/c(=C\c2cccn2-c2ccccc2)sc2nc3ccccc3n12
- cell count [1]: 640
- inhibition [1]: -5.8% (inactive)
- inhibition [2]: -42.1% (inactive)
- nuclei count [2]: 99.1%
- z-score [3, 10]: -0.282
- z-score [3, 11]: 0.665
- z-score [3, 12]: 0.128
- inhibition [4]: 3.56% (inactive)
- fluorescence slope [5]: -0.181 (inactive)
- NADPH fluorescence slope [6]: 8.6e-06 (inactive)
- slope [7]: 0.00666 (inactive)
- outcome [8]: inactive
- inhibition [9]: 9.26% (inactive)

SMILES: CCCc1nn(C)c2c1C(c1cccnc1)C(C#N)=C(N)O2 (configuration not stated)
- cell count [1]: 521
- inhibition [1]: -5.3% (inactive)
- inhibition [2]: -50.3% (inactive)
- nuclei count [2]: 183%
- z-score [3, 10]: 0.834
- z-score [3, 11]: 0.991
- z-score [3, 12]: -0.817
- inhibition [4]: 9.61% (inactive)
- fluorescence slope [5]: -0.274 (inactive)
- NADPH fluorescence slope [6]: 4.2e-08 (inactive)
- slope [7]: 0.00487 (inactive)
- outcome [8]: inactive
- inhibition [9]: 14.7% (inactive)

SMILES: C=CCNC(=O)C(C#N)c1nc2ccccc2nc1N1CCCCCC1 (configuration not stated)
- cell count [1]: 537
- inhibition [1]: -1.4% (inactive)
- inhibition [2]: -190% (inactive)
- nuclei count [2]: 178%
- z-score [3, 10]: -1.46
- z-score [3, 11]: 1.13
- z-score [3, 12]: 1.59
- inhibition [4]: 15% (inactive)
- fluorescence slope [5]: -0.302 (inactive)
- NADPH fluorescence slope [6]: -1.1e-05 (inactive)
- slope [7]: -0.000734 (inactive)
- outcome [8]: inactive
- inhibition [9]: 10.7% (inactive)

SMILES: C=CCOn1c(=O)c(-c2cc3ccccc3o2)[n+]([O-])c2ccccc21
- cell count [1]: 536
- inhibition [1]: -1.4% (inactive)
- inhibition [2]: -41.6% (inactive)
- nuclei count [2]: 144%
- z-score [3, 10]: -0.342
- z-score [3, 11]: 0.414
- z-score [3, 12]: -0.0488
- inhibition [4]: -8.76% (inactive)
- fluorescence slope [5]: -0.123 (inactive)
- NADPH fluorescence slope [6]: 1.7e-05 (inactive)
- slope [7]: 0.00548 (inactive)
- outcome [8]: inactive
- inhibition [9]: 18.3% (inactive)

SMILES: CCN(CC)CCN1C(=O)C(=O)/C(=C(/O)c2ccc(Cl)cc2)C1c1ccncc1 (configuration not stated)
- cell count [1]: 358
- inhibition [1]: 3.7% (inactive)
- inhibition [2]: -38.6% (inactive)
- nuclei count [2]: 64.8%
- z-score [3, 10]: -0.384
- z-score [3, 11]: 0.846
- z-score [3, 12]: -1.58
- inhibition [4]: 26.6% (inactive)
- fluorescence slope [5]: -0.357 (inactive)
- NADPH fluorescence slope [6]: -2e-05 (inactive)
- slope [7]: 0.00633 (inactive)
- outcome [8]: inactive
- inhibition [9]: 21.1% (inactive)

SMILES: COCc1cc(=O)[nH]c(Nc2nc3ccc(C)cc3o2)n1
- cell count [1]: 568
- inhibition [1]: -19% (inactive)
- inhibition [2]: -52.2% (inactive)
- nuclei count [2]: 156%
- z-score [3, 10]: 0.289
- z-score [3, 11]: 0.499
- z-score [3, 12]: -0.0408
- inhibition [4]: -3.97% (inactive)
- fluorescence slope [5]: -0.463 (inactive)
- NADPH fluorescence slope [6]: -4.8e-05 (inactive)
- slope [7]: 0.00626 (inactive)
- outcome [8]: inactive
- inhibition [9]: 2.95% (inactive)

From PubChem BioAssay
